How the values were obtained:
[1] = system: panel of 35 known-liability targets including GPCRs and ion channels; assay: Known-liability off-target panel; conditions: 300 kinases at 1 μM and 35 known-liability targets at 10 μM
[2] = Mouse pharmacokinetic study; format: in vivo; conditions: for clearance: female, Balb/c, mouse, plasma, iv
Summary of the method: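 Female Balb/c mice received test compound i.v. plus p.o., either 1 and 50 mg/kg or 2 and 12.5 mg/kg (n = 3 mice per route). Some arms were pretreated with 1-aminobenzotriazole (50 mg/kg p.o., 2 h before dosing) as a cytochrome P450 inhibitor; others had none. Blood concentration–time profiles were obtained.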

[3] = Mouse preliminary tolerability study; format: in vivo
Summary of the method: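 Dosing was oral, twice daily, for 5 days. Recorded: mortality, clinical observations (e.g. temperature to touch, posture, gait, activity), body weight and weight gain, food consumption, and gross pathology.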

TcCYP51 = TcCYP51 (Trypanosoma cruzi, UniProt Q7Z1V1); assay: Fluorescence-based Trypanosoma cruzi CYP51 inhibition assay; format: biochemical; conditions: concentrations up to and including 100 μM
Mouse cassette dosing PK = format: in vivo; conditions: male, ICR, plasma, iv, 0.1 mg/kg
[4] = system: T. cruzi strain (CL Brener); assay: In vivo efficacy, bioluminescent acute T. cruzi infection in BALB/c mice; parameters: species or system Trypanosoma cruzi; conditions: 50 mg/kg BID p.o. 5 days
Summary of the method: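 Female BALB/c mice, 7–8 weeks old, housed specific-pathogen-free, infected i.p. with 1 × 10³ CL Brener trypomastigotes from SCID mouse blood. The parasites constitutively express the red-shifted luciferase PpyRE9h. From day 14 post-infection (acute peak), mice (n = 3) received test compound orally at 50 mg/kg twice daily for 5 days. Parasite burden was tracked by in vivo bioluminescence imaging against untreated controls through day 18, with animals observed for adverse effects.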

[5] = single p.o. dose 50 mg/kg, no ABT, 50 mg/kg

TcCYP51, sequence (Q7Z1V1 whole entry): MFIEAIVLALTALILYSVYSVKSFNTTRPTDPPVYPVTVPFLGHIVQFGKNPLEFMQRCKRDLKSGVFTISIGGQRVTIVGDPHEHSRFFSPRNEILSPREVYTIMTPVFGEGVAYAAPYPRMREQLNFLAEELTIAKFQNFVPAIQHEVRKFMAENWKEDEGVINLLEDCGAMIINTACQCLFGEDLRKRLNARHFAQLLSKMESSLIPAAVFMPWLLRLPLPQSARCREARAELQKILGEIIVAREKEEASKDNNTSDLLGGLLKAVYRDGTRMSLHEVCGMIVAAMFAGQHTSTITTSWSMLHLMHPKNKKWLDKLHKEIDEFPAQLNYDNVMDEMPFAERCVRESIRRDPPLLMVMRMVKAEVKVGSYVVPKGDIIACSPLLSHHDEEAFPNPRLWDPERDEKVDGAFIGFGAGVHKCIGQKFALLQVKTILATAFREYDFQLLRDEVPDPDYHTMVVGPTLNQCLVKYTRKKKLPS

TcCYP51 inhibitory activity (TcCYP51)	Structure (SMILES)	off-target activity [1]	clearance ([2]; 1 mg/kg) [mL/min/kg]	tolerability (single p.o. dose) [2, 5]	tolerability (5 days BID p.o.) ([3]; healthy mice, 10, 50, 100 mg/kg BID p.o., 5 days)	clearance (Mouse cassette dosing PK) [mL/min/kg]	clearance ([2]; 2 mg/kg) [mL/min/kg]	tolerability (single p.o. dose) ([2]; single dose 12.5 mg/kg p.o. with ABT 50 mg/kg p.o. 2 h prior)	tolerability (single p.o. dose) ([2]; single dose 12.5 mg/kg p.o. with ABT 50 mg/kg p.o. 2 h prior, listed as 85 + ABT)	no-observed-adverse-effect-level (NOAEL) ([3]; BID p.o. 5 days, female mice)	multiday tolerability observations ([3]; female Balb/c mice, 10, 50, 100 mg/kg/dose BID p.o. up to 5 days, 1 animal/group)	adverse effects during treatment of infected mice [4]
–	CC(C)(Nc1nc(-c2ccccn2)nc2ccccc12)c1ccccn1 [Compound 54, 2-(Pyridin-2-yl)-N-(2-(pyridin-2-yl)propan-2-yl)quinazolin-4-amine]	no known off-target activity with the exception of 5HT-1A antagonism	12.4	No adverse reactions or compound-related side effects were observed	poor	–	–	–	–	–	–	–
no inhibitory activity	Fc1ccc(C2CCN(c3nc(-c4ccccn4)nc4ccccc34)C2)cc1 (stereo not shown) [Compound 83, 4-[3-(4-Fluorophenyl)pyrrolidin-1-yl]-2-(pyridin-2-yl)quinazoline]	–	–	–	–	–	–	–	–	–	–	–
–	c1ccc(-c2nc(N3CCC(c4ccccn4)C3)c3ccccc3n2)nc1 (stereo not shown) [Compound 85, 2-(pyridin-2-yl)-4-(3-(pyridin-2-yl)pyrrolidin-1-yl)quinazoline]	–	–	no adverse issues were noted	–	38.5	4.9	adverse tolerability events were observed after the single dose	poor	100 mg/kg/dose (BID)	well tolerated	no adverse effects were observed

Reference: PMC9884087 (Journal of Medicinal Chemistry, 2023)
